Experimental data from PMC5061631 (Cell metabolism, 2016).
pIC50: −log10 of the molar value.

Experiments:
site IQ = conditions: ref Orr et al., 2013; cited from earlier work
[1] = system: site IQ of mitochondrial respiratory complex I; assay type: biochemical, rat; conditions: for pIC50: read-out: IC50 against superoxide-H2O2 production from site IQ, isolated rat skeletal muscle mitochondria
In short: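 Freshly isolated rat skeletal muscle mitochondria, in the high-throughput screen run in 1,536-well format with library compounds at 10 µM. H2O2 was detected by Amplex UltraRed, which horseradish peroxidase oxidises to fluorescent resorufin. Data were normalised to the plate median signal, and rotenone was included on every plate as the positive site IQ inhibitor.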

intestinal stem cells = assay: In vivo stem cell proliferation assays in Drosophila intestine; set-up: species or system Drosophila melanogaster; conditions: dietary, 800 nM; 50 µM tunicamycin
In short: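 Tunicamycin model: w;esgGal4,UAS-GFP virgins were crossed to Oregon Red males. Six-day-old offspring were starved 4 hr, fed 24 hr on 5% sucrose with 0.8% DMSO plus test compound, starved 1 hr, then given the same food with 50 µM tunicamycin for 24 hr. Adult female intestines were fixed and immunostained for phospho-histone H3, and positive cells were counted manually.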

H9c2 rat cardiomyoblasts = assay: ER stress protection assay: caspase 3/7 activation by tunicamycin; assay type: cell-based; conditions: H9c2 cells, 0.5 µg/ml tunicamycin, 24 hr
In short: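 H9c2 cardiomyoblasts were seeded at 8,000 cells/well and grown 24 hr in DMEM with 10% FBS. Test compound or 1% DMSO vehicle was added, then 0.5 µg/ml tunicamycin 15 min later. After a further 24 hr, caspase 3/7 activity was read by luminescence. Background from cells without tunicamycin was subtracted, and values were normalised to vehicle-treated tunicamycin-exposed cells.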

perfused mouse heart = assay: Langendorff-perfused heart model of ischemia-reperfusion injury; conditions: 1.6 µM for 5 min at reperfusion
In short: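 Mouse hearts were excised under tribromoethanol anaesthesia and perfused retrogradely at 4 ml/min in modified Krebs-Henseleit buffer with glucose, palmitate/BSA, lactate and pyruvate. After 20 min equilibration, hearts had 25 min global no-flow ischaemia and 60 min reperfusion. Test compound (1.6 µM) or 0.05% DMSO was infused for 5 min at reperfusion onset. Rate × developed pressure was normalised to pre-ischaemic baseline, infarct area was measured by TTC in 4–6 slices, and n = 6 per group.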

Row | Compound | concentrations with off-target effects (site IQ) [µM] | inhibition of the fluorescent signal (positive inhibitor of site IQ) ([1]; plate control in screen) [%] | pIC50 [1] | suppression of tunicamycin-induced increase in mitotic marker phospho-histone H3 (intestinal stem cells) | caspase 3/7 activation by tunicamycin (H9c2 rat cardiomyoblasts) | post-ischemic recovery of cardiac function (rate × pressure product) (perfused mouse heart; 25 min ischemia) | infarct size (perfused mouse heart; TTC staining)
1 | O=[N+]([O-])c1ccc(Oc2ccc(S(=O)(=O)NC3CCCCC3)cc2)cc1 [CN-POBS, N-cyclohexyl-4-(4-nitrophenoxy) benzenesulfonamide] | > 10 |  |  |  |  |  | 
2 | C=C(C)[C@H]1Cc2c(ccc3c2O[C@@H]2COc4cc(OC)c(OC)cc4[C@@H]2C3=O)O1 [Rotenone, reference compound] |  | > 85 |  |  |  |  | 
3 | CC(=O)Nc1cccc(NC(=O)C(=O)NCCc2sc(-c3ccc(C)cc3)nc2C)c1 [S1QEL1.1] |  |  | 7.15 | up to 45% | strongly attenuated caspase activation | significantly improved | small but significant decrease
4 | CCCCC1CCC(C(=O)NCCS(=O)(=O)N2CCN(c3cccc(Cl)c3)CC2)CC1 (stereo not shown) [S1QEL2.2] |  |  | 5.82 | up to 45% | also did so at higher concentrations |  | 
